Values joined by “and” are separate entries in the source; they are usually repeats but may differ in a detail not shown here. Identical values can stand only once. Active and inactive are the calls of the source. The rule behind the calls is not given here.
Experiments:
Tubulin = Tubulin (Bos taurus, UniProt Q6B856+Q862L2+Q862F3); test: Inhibition of bovine brain tubulin polymerization preincubated for 15 mins by spectrophotometric analysis
In short: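 Purified bovine brain tubulin, 1.0 mg/mL (10 μM), in 0.8 M monosodium glutamate pH 6.6 with 4% DMSO and varied compound. Temperature jumped from 0 to 30 °C; turbidity at 350 nm followed for 20 min.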

NCI-H460 [1] = test: Cytotoxicity against human NCI-H460 cells assessed as growth inhibition after 48 hrs by SRB assay; assay type: functional
In short: (§1)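 Cells kept at 37 °C, 5% CO2, up to passage 15. Plated at 7500 cells/well in DMEM with 5% FBS and 1% gentamycin, grown 24 h, then given 10-fold serial dilutions for 48 h. Fixed with 10% TCA (final), SRB-stained, read at 540 nm, normalized at 630 nm. GI50 is the concentration halving net protein staining versus controls, taken from optical density data.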

[2] = Cytotoxicity against human SKOV3 cells assessed as growth inhibition after 48 hrs by SRB assay; assay type: functional, SK-OV-3; in short: as §1
[3] = Cytotoxicity against human DU145 cells assessed as growth inhibition after 48 hrs by SRB assay; assay type: functional, DU-145; in short: as §1
Leucine aminopeptidase [4] = target: T1, Leucine aminopeptidase (Sus scrofa, UniProt Q29571); test: Prodrug conversion assessed as porcine leucine aminopeptidase-mediated compound cleavage by HPLC analysis; assay type: ADME; settings: pig
T1 sequence (Q29571 whole entry): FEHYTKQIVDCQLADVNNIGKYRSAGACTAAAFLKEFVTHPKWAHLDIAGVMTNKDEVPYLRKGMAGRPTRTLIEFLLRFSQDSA
In short: (§2)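 Porcine kidney microsomal LAP; units defined with 24 mM L-leucine p-nitroanilide in 50 mM sodium phosphate pH 7.2 at 37 °C. Enzyme preincubated in the same buffer at 37 °C, then substrate added. Aliquots were quenched with acetonitrile on ice, centrifuged and run on C18 HPLC (acetonitrile/water, 0.05% TFA, 1.0 mL/min, 22 °C, diode-array UV). Cleavage % from the parent/prodrug peak-area ratio; amounts from calibration curves.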

Tubulin (Bos taurus) [5] = target: T2, Tubulin (Bos taurus) (UniProt Q6B856+Q862L2+Q862F3); test: Displacement of [3H]colchicine from bovine brain tubulin at 1 uM after 10 mins by scintillation counting analysis
In short: (§3)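 1.0 μM tubulin with 5.0 μM [3H]colchicine and inhibitor at 1.0 or 5.0 μM. Buffer: 5% DMSO, 1.0 M monosodium glutamate pH 6.6, 0.5 mg/mL BSA, 0.1 M glucose-1-phosphate, 1.0 mM MgCl2, 1.0 mM GTP. Incubated 10 min at 37 °C, stopped with ice-cold water, collected on DEAE-cellulose filters and scintillation counted. Corrected for filter binding without tubulin; % inhibition against no-inhibitor controls.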

NCI-H460 [6] = test: Cytotoxicity against human NCI-H460 cells assessed as growth inhibition using compound dissolved in water after 48 hrs by SRB assay; assay type: functional; settings: NCI-H460, 48 h; in short: as §1
[7] = Cytotoxicity against human DU145 cells assessed as growth inhibition using compound dissolved in water after 48 hrs by SRB assay; assay type: functional; settings: DU-145, 48 h; in short: as §1
[8] = Cytotoxicity against human SKOV3 cells assessed as growth inhibition using compound dissolved in water after 48 hrs by SRB assay; assay type: functional; settings: SK-OV-3, 48 h; in short: as §1
[9] = Cytotoxicity against human SKOV3 cells assessed as growth inhibition using compound dissolved in DMSO after 48 hrs by SRB assay; assay type: functional; settings: SK-OV-3, 48 h; in short: as §1
[10] = Cytotoxicity against human DU145 cells assessed as growth inhibition using compound dissolved in DMSO after 48 hrs by SRB assay; assay type: functional; settings: DU-145, 48 h; in short: as §1
NCI-H460 [11] = test: Cytotoxicity against human NCI-H460 cells assessed as growth inhibition using compound dissolved in DMSO after 48 hrs by SRB assay; assay type: functional; settings: NCI-H460, 48 h; in short: as §1
Tubulin (Bos taurus) [12] = target: T2, Tubulin (Bos taurus); test: Displacement of [3H]colchicine from bovine brain tubulin at 5 uM after 10 mins by scintillation counting analysis; in short: as §3
HUVEC = test: Antivascular activity in HUVEC cells assessed as disruption of capillary-like network of tubules formation at 0.1 uM by matrigel assay; assay type: functional, cell-based; settings: Homo sapiens
In short: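 HUVECs (124,000 per well in M200 with growth factors) plated on Matrigel (9.5 mg/mL) that had been set for 60 min at 37 °C. Cells incubated 16 h at 37 °C to form tubule networks. Then treated at 0.01, 0.1 or 1.0 μM and photographed, 9 fields/well with 40x objective.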

Leucine aminopeptidase [13] = target: T1, Leucine aminopeptidase; test: Activity at porcine leucine aminopeptidase by HPLC analysis; assay type: ADME; settings: pig; in short: as §2
Leucine aminopeptidase [14] = target: T1, Leucine aminopeptidase; test: Prodrug conversion assessed as porcine leucine aminopeptidase-mediated compound cleavage at 25 hrs using 0.12 units of enzyme by HPLC analysis; assay type: ADME; settings: pig; in short: as §2

COc1ccc(/C=C\c2cc(OC)c(OC)c(OC)c2)cc1NC(=O)[C@@H](N)CO [OMBRABULIN]
IC50 (Tubulin): 14 µM | GI50 (NCI-H460 [1]): 0.0241 µM | GI50 [2]: 0.00902 µM | GI50 [3]: 0.0164 µM | Drug metabolism (Leucine aminopeptidase [4]): 95%

COc1ccc(/C=C\c2cc(OC)c(OC)c(OC)c2)cc1O [COMBRETASTATIN A4]
GI50 (NCI-H460 [1]; Homo sapiens, NCI-H460, 48 h): 0.005 µM | GI50 ([2]; Homo sapiens, SK-OV-3, 48 h): 0.00506 µM | inhibition (Tubulin (Bos taurus) [5]): 84% | GI50 ([3]; Homo sapiens, DU-145, 48 h): 0.00602 µM

COc1ccc(/C=C/c2cc(OC)c(OC)c(OC)c2)c(NC(=O)CN)c1.Cl
GI50 (NCI-H460 [6]): 0.38 µM | GI50 [7]: 0.674 µM | GI50 [8]: 0.426 µM | GI50 [9]: 0.427 µM | Drug metabolism (Leucine aminopeptidase [4]): 100% | GI50 [10]: 0.63 µM | GI50 (NCI-H460 [11]): 0.418 µM

COc1ccc(/C=C\c2cc(OC)c(OC)c(OC)c2)c(NC(=O)[C@@H](N)CO)c1NC(=O)[C@@H](N)CO.Cl.Cl
GI50 (NCI-H460 [1]): > 86.6 µM | GI50 [2]: > 86.6 µM | GI50 [3]: > 86.6 µM | Drug metabolism (Leucine aminopeptidase [4]): metabolite_notdetected

COc1ccc(/C=C\c2cc(OC)c(OC)c(OC)c2)c(N)c1
inhibition (Tubulin (Bos taurus) [12]): 88% and 75% | inhibition (Tubulin (Bos taurus) [5]): 55%

COc1ccc2c(c1NC(=O)CN)CCC=C2c1cc(OC)c(OC)c(OC)c1
GI50 (NCI-H460 [1]; Homo sapiens, NCI-H460, 48 h): 0.0365 µM | GI50 [2]: 0.0138 µM | GI50 ([3]; Homo sapiens, DU-145, 48 h): 0.0501 µM

COc1ccc(/C=C\c2cc(OC)c(OC)c(OC)c2)c(N)c1N
Activity (HUVEC): Active | inhibition (Tubulin (Bos taurus) [12]): 87% and 86% | inhibition (Tubulin (Bos taurus) [5]): 55% and 46%

COc1ccc(/C=C\c2cc(OC)c(OC)c(OC)c2)cc1N
GI50 (NCI-H460 [1]; Homo sapiens, NCI-H460, 48 h): 0.00449 µM | GI50 ([2]; Homo sapiens, SK-OV-3, 48 h): 0.00445 µM | GI50 ([3]; Homo sapiens, DU-145, 48 h): 0.0033 µM

COc1ccc2c(c1NC(=O)CN)CCCC=C2c1cc(OC)c(OC)c(OC)c1.Cl
GI50 (NCI-H460 [1]): 0.567 µM | Activity (Leucine aminopeptidase [13]): 0.12 µM/min | GI50 [2]: 0.203 µM | GI50 [3]: 0.773 µM | Drug metabolism (Leucine aminopeptidase [4]): 100%

COc1ccc(/C=C\c2cc(OC)c(OC)c(OC)c2)c(NC(=O)CN)c1NC(=O)CN.Cl.Cl
GI50 (NCI-H460 [6]): > 96.6 µM | GI50 [7]: > 90.4 µM | GI50 [8]: > 56.4 µM | GI50 [9]: 39.3 µM | Drug metabolism (Leucine aminopeptidase [14]): > 95% | Drug metabolism (Leucine aminopeptidase [4]): < 50% | GI50 [10]: > 64.7 µM | GI50 (NCI-H460 [11]): > 68.5 µM

COc1ccc(/C=C/c2cc(OC)c(OC)c(OC)c2)c(NC(=O)[C@H](N)CO)c1.Cl
GI50 (NCI-H460 [1]; Homo sapiens, NCI-H460, 48 h): 2.24 µM | GI50 ([2]; Homo sapiens, SK-OV-3, 48 h): 2.29 µM | GI50 ([3]; Homo sapiens, DU-145, 48 h): 4.55 µM | Drug metabolism (Leucine aminopeptidase [4]): 90%

COc1ccc(/C=C\c2cc(OC)c(OC)c(OC)c2)cc1NC(=O)[C@@H](N)CO.Cl
IC50 (Tubulin): 13 µM | GI50 (NCI-H460 [1]): 0.00387 µM | GI50 [2]: 0.00396 µM | GI50 [3]: 0.00334 µM | Drug metabolism (Leucine aminopeptidase [4]): 95%

COc1ccc(/C=C\c2cc(OC)c(OC)c(OC)c2)c(NC(=O)CN)c1
GI50 (NCI-H460 [1]; Homo sapiens, NCI-H460, 48 h): 0.0532 µM | GI50 ([2]; Homo sapiens, SK-OV-3, 48 h): 0.0323 µM | GI50 ([3]; Homo sapiens, DU-145, 48 h): 0.0436 µM

COc1ccc(/C=C\c2cc(OC)c(OC)c(OC)c2)c(NC(=O)[C@@H](N)CO)c1.Cl
GI50 (NCI-H460 [1]): 0.0317 µM | Activity (Leucine aminopeptidase [13]): 1.2 µM/min | GI50 [2]: 0.0516 µM | GI50 [3]: 0.0484 µM | Drug metabolism (Leucine aminopeptidase [4]): 62%

From ChEMBL document CHEMBL3763088, “Design, synthesis, and biological evaluation of water-soluble amino acid prodrug conjugates derived from combretastatin, dihydronaphthalene, and benzosuberene-based parent vascular disrupting agents” (Bioorg Med Chem, 2016)
